Test results taken from ChEMBL document CHEMBL3393023, “Benzimidazole-containing HCV NS5A inhibitors: effect of 4-substituted pyrrolidines in balancing genotype 1a and 1b potency” (Bioorg Med Chem Lett, 2015).

Legend:
[1] = Cytotoxicity against human Huh7ET cells by [3H]-thymidine incorporation assay; assay type: cell-based; conditions: Huh7ET cells (Huh-7)
Procedure, shortened: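 Huh-7 ET cells were exposed to 12 test-compound concentrations, each in duplicate. Viability was read by [3H]-thymidine incorporation and CC50 was derived from the curve. A run was accepted only when the positive-control CC50 fell within 40% of its mean value.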

Hepatitis C virus [2] = assay: Antiviral activity against Hepatitis C virus genotype 1b infected in human Huh-5.2 cells assessed as decrease in HCV replicon RNA replication after 4 days by luciferase assay; assay type: functional, cell-based, Hepacivirus hominis; conditions: Huh-5-2, 96 h
Hepatitis C virus [3] = assay: Antiviral activity against Hepatitis C virus genotype 1a infected in W11.8 cells assessed as decrease in NS5A expression in replicon cell after 4 days by luminescence based ELISA; assay type: functional, Hepacivirus hominis; conditions: subtype 1a, W11.8, 96 h

| EC50 (Hepatitis C virus [2]) [nM] | EC50 (Hepatitis C virus [3]) [nM] | SMILES | CC50 [1] [nM] |
| --- | --- | --- | --- |
| 0.01 | 0.94 | COC(=O)N[C@H](C(=O)N1CCC[C@H]1c1nc2ccc(-c3ccc(-c4ccc5nc([C@@H]6CCCN6C(=O)[C@@H](NC(=O)OC)C(C)C)[nH]c5c4)s3)cc2[nH]1)C(C)C | 6000 |
| 0.012 | 0.55 | COC(=O)N[C@H](C(=O)N1CCC[C@H]1c1nc2ccc(-c3ccc(-c4ccc5nc([C@@H]6CCCN6C(=O)[C@@H](NC(=O)OC)C(C)C)[nH]c5c4)cc3)cc2[nH]1)C(C)C | 6000 |
| 0.013 | 0.139 | COC(=O)N[C@H](C(=O)N1CCC[C@H]1c1ncc(-c2ccc(-c3ccc(-c4ccc5nc([C@@H]6CCCN6C(=O)[C@@H](NC(=O)OC)C(C)C)[nH]c5c4)cc3)cc2)[nH]1)C(C)C |  |
| 26 | > 2000 | COC(=O)N[C@H](C(=O)N1CCC[C@H]1c1nc2ccc(-c3ccc4nc([C@@H]5CCCN5C(=O)[C@@H](NC(=O)OC)C(C)C)[nH]c4c3)cc2[nH]1)C(C)C | > 20000 |
| 0.022 | 28 | COC(=O)N[C@H](C(=O)N1CCC[C@H]1c1nc2ccc(C#Cc3ccc4nc([C@@H]5CCCN5C(=O)[C@@H](NC(=O)OC)C(C)C)[nH]c4c3)cc2[nH]1)C(C)C | > 20000 |
| 0.024 | 18 | COC(=O)N[C@H](C(=O)N1CCC[C@H]1c1nc2ccc(C#CC#Cc3ccc4nc([C@@H]5CCCN5C(=O)[C@@H](NC(=O)OC)C(C)C)[nH]c4c3)cc2[nH]1)C(C)C | 13000 |
| 0.076 | 688 | COC(=O)N[C@H](C(=O)N1CCC[C@H]1c1nc2cc(CCc3ccc4[nH]c([C@@H]5CCCN5C(=O)[C@@H](NC(=O)OC)C(C)C)nc4c3)ccc2[nH]1)C(C)C | > 20000 |
| 20 | 378 | COC(=O)N[C@H](C(=O)N1CCC[C@H]1c1nc2cc(-c3cccc(-c4ccc5[nH]c([C@@H]6CCCN6C(=O)[C@@H](NC(=O)OC)C(C)C)nc5c4)c3)ccc2[nH]1)C(C)C | 6000 |
| 0.006 | 0.84 | COC(=O)N[C@H](C(=O)N1CCC[C@H]1c1nc2cc(-c3ccc(-c4ccc5[nH]c([C@@H]6CCCN6C(=O)[C@@H](NC(=O)OC)C(C)C)nc5c4)c(C)c3)ccc2[nH]1)C(C)C | 3000 |
| 0.013 | 0.36 | COC(=O)N[C@H](C(=O)N1CCC[C@H]1c1nc2cc(-c3ccc(-c4ccc5nc([C@@H]6CCCN6C(=O)[C@@H](NC(=O)OC)C(C)C)[nH]c5c4)cc3OC)ccc2[nH]1)C(C)C | 6000 |
| 0.012 | 0.84 | COC(=O)N[C@H](C(=O)N1CCC[C@H]1c1nc2cc(-c3ccc(-c4ccc5[nH]c([C@@H]6CCCN6C(=O)[C@@H](NC(=O)OC)C(C)C)nc5c4)c(F)c3)ccc2[nH]1)C(C)C | 6000 |
| 0.006 | 0.9 | COC(=O)N[C@H](C(=O)N1CCC[C@H]1c1nc2cc(-c3cc(C)c(-c4ccc5[nH]c([C@@H]6CCCN6C(=O)[C@@H](NC(=O)OC)C(C)C)nc5c4)cc3C)ccc2[nH]1)C(C)C | 5000 |
| 0.01 | 2.9 | COC(=O)N[C@H](C(=O)N1CCC[C@H]1c1nc2cc(-c3ccc(-c4ccc5[nH]c([C@@H]6CCCN6C(=O)[C@@H](NC(=O)OC)C(C)C)nc5c4)c(C)c3C)ccc2[nH]1)C(C)C | 7000 |
| 0.082 | 4.9 | COC(=O)N[C@H](C(=O)N1C[C@@H](F)C[C@H]1c1nc2cc(-c3ccc(-c4ccc5[nH]c([C@@H]6C[C@H](F)CN6C(=O)[C@@H](NC(=O)OC)C(C)C)nc5c4)cc3)ccc2[nH]1)C(C)C | 11000 |
| 0.018 | 1.1 | COC(=O)N[C@H](C(=O)N1C[C@H](F)C[C@H]1c1nc2cc(-c3ccc(-c4ccc5[nH]c([C@@H]6C[C@@H](F)CN6C(=O)[C@@H](NC(=O)OC)C(C)C)nc5c4)cc3)ccc2[nH]1)C(C)C | 14000 |
| 0.004 | 0.5 | COC(=O)N[C@H](C(=O)N1CC(F)(F)C[C@H]1c1nc2cc(-c3ccc(-c4ccc5[nH]c([C@@H]6CC(F)(F)CN6C(=O)[C@@H](NC(=O)OC)C(C)C)nc5c4)cc3)ccc2[nH]1)C(C)C | 13000 |
| 0.1 | 15 | COC(=O)N[C@H](C(=O)N1C[C@H](O)C[C@H]1c1nc2cc(-c3ccc(-c4ccc5[nH]c([C@@H]6C[C@@H](O)CN6C(=O)[C@@H](NC(=O)OC)C(C)C)nc5c4)cc3)ccc2[nH]1)C(C)C | > 20000 |
| 0.034 | 1.22 | COC(=O)N[C@H](C(=O)N1C[C@H](OC)C[C@H]1c1nc2cc(-c3ccc(-c4ccc5[nH]c([C@@H]6C[C@@H](OC)CN6C(=O)[C@@H](NC(=O)OC)C(C)C)nc5c4)cc3)ccc2[nH]1)C(C)C | 6000 |
| 0.031 | 0.053 | COC(=O)N[C@H](C(=O)N1C[C@@H](OC)C[C@H]1c1nc2cc(-c3ccc(-c4ccc5[nH]c([C@@H]6C[C@H](OC)CN6C(=O)[C@@H](NC(=O)OC)C(C)C)nc5c4)cc3)ccc2[nH]1)C(C)C | > 20000 |
| 0.007 | 0.028 | COC(=O)N[C@H](C(=O)N1C[C@H](C)C[C@H]1c1nc2cc(-c3ccc(-c4ccc5[nH]c([C@@H]6C[C@@H](C)CN6C(=O)[C@@H](NC(=O)OC)C(C)C)nc5c4)cc3)ccc2[nH]1)C(C)C | 14000 |
| 0.037 | 0.026 | COC(=O)N[C@H](C(=O)N1C[C@@H](C)C[C@H]1c1nc2cc(-c3ccc(-c4ccc5[nH]c([C@@H]6C[C@H](C)CN6C(=O)[C@@H](NC(=O)OC)C(C)C)nc5c4)cc3)ccc2[nH]1)C(C)C | > 20000 |
| 0.005 | 0.03 | COC(=O)N[C@H](C(=O)N1C[C@@H](C(F)(F)F)C[C@H]1c1nc2cc(-c3ccc(-c4ccc5[nH]c([C@@H]6C[C@H](C(F)(F)F)CN6C(=O)[C@@H](NC(=O)OC)C(C)C)nc5c4)cc3)ccc2[nH]1)C(C)C | 13000 |
| 0.019 | 0.085 | CC[C@H]1C[C@@H](c2nc3cc(-c4ccc(-c5ccc6[nH]c([C@@H]7C[C@H](CC)CN7C(=O)[C@@H](NC(=O)OC)C(C)C)nc6c5)cc4)ccc3[nH]2)N(C(=O)[C@@H](NC(=O)OC)C(C)C)C1 | > 20000 |
| 0.011 | 0.03 | COC(=O)N[C@H](C(=O)N1CC(C)(C)C[C@H]1c1nc2cc(-c3ccc(-c4ccc5[nH]c([C@@H]6CC(C)(C)CN6C(=O)[C@@H](NC(=O)OC)C(C)C)nc5c4)cc3)ccc2[nH]1)C(C)C | > 20000 |
| 0.024 | 0.018 | COC(=O)N[C@H](C(=O)N1C[C@@H](C)C[C@H]1c1nc2cc(C#CC#Cc3ccc4[nH]c([C@@H]5C[C@H](C)CN5C(=O)[C@@H](NC(=O)OC)C(C)C)nc4c3)ccc2[nH]1)C(C)C |  |
